# How the values were obtained:
# Leishmania donovani = test: Antileishmanial activity against Leishmania donovani MHOM-ET-67/L82 axenic amastigotes after 70 hrs by resazurin staining based fluorescence assay; assay type: functional, organism-based; settings: MHOM-ET-67/L82, 70 h
# Procedure, shortened: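 Axenically grown amastigotes of strain MHOM-ET-67/L82 were exposed to serial drug dilutions of 11 3-fold steps spanning 100 to 0.001 μg/mL, with miltefosine as reference. IC50 was obtained by linear regression. Each assay was run singly and repeated at least twice, and the reported value is the average of two independent assays.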
# Plasmodium falciparum = test: Antiplasmodial activity against Plasmodium falciparum NF54 infected in human erythrocytes assessed as reduction in [3H]-hypoxanthine incorporation pretreated for 48 hrs followed by [3H]-hypoxanthine addition measured after 24 hrs by liquid scintillation counting method; assay type: functional, organism-based
# Procedure, shortened: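 Erythrocytic-stage NF54 parasites were tested over 11 3-fold serial dilutions from 100 to 0.001 μg/mL, with chloroquine as reference. IC50 was derived by linear regression. Runs were single and repeated at least twice, and the value given is the mean of two independent assays.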
# L6 = test: Cytotoxicity against rat L6 cells; assay type: cell-based
# Procedure, shortened: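 Rat skeletal myoblast L6 cells were exposed to 11 3-fold serial drug dilutions covering 100 to 0.001 μg/mL, with podophyllotoxin as reference. IC50 was calculated by linear regression. Runs were single and repeated at least two times, and the figure is the mean of two independent assays.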
# [1] = Selectivity index, ratio of IC50 for rat L6 cells to IC50 for axenic amastigotes
# Procedure, shortened: (§1)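 The selectivity index is the IC50 in L6 cells divided by the IC50 in the named parasite. Each IC50 comes from 11-step 3-fold dilution series (100 to 0.001 μg/mL) fitted by linear regression and averaged over two independent assays.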
# [2] = Selectivity index, ratio of IC50 for rat L6 cells to IC50 for Plasmodium falciparum NF54 infected in human erythrocytes; assay type: toxicity, cell-based; settings: read-out: Ratio IC50; procedure, shortened: as §1
Compound,IC50 (Leishmania donovani),IC50 (Plasmodium falciparum),IC50 (L6),Ratio IC50 [1],selectivity ratio [2]
CC(=O)c1c(O)c(Cc2c(O)c(C)c(C)oc2=O)c(O)c2c1OC(C)(C)C=C2,1.8 µM,11.3 µM,53.1 µM,29.7,4.7
CCC1=C(C)C(=O)C2(Cc3c(O)c(CC=C(C)C)c(O)c(C(=O)C(C)C)c3O2)O1 (configuration not stated),6 µM,18 µM,43 µM,7.2,2.1
CCc1oc(=O)c(Cc2c(O)c(CC=C(C)CCC=C(C)C)c(O)c(C(=O)C(C)CC)c2O)c(O)c1C (configuration not stated),5.6 µM,1.2 µM,36.3 µM,6.4,15.7
CC(=O)c1c(O)c(CC=C(C)CCC=C(C)C)c(O)c2c1OC1(C2)OC(C)=C(C)C1=O (configuration not stated),2.8 µM,23.9 µM,43.4 µM,15.6,2.2
CC(C)=CCCC(C)=CCc1c(O)c2c(c(C(=O)C(C)C)c1O)OC1(C2)OC(C)=C(C)C1=O (configuration not stated),2.2 µM,7.2 µM,18.8 µM,8.5,5.5
CCc1oc(=O)c(Cc2c(O)c(CC=C(C)C)c(O)c(C(=O)C(C)CC)c2O)c(O)c1C (configuration not stated),16.8 µM,2.5 µM,37.8 µM,2.25,5.36
CCC(=O)c1c(O)c(CC=C(C)C)c(O)c2c1OC1(C2)OC(C)=C(C)C1=O (configuration not stated),7.1 µM,31.7 µM,44.1 µM,6.2,0.8
CC(C)=CCc1c(O)c2c(c(C(=O)C(C)C)c1O)OC1(C2)OC(C)=C(C)C1=O (configuration not stated),1.9 µM,22.7 µM,20.1 µM,10.5,1.9
CCc1oc(=O)c(Cc2c(O)c(Cc3c(O)c(C)c(CC)oc3=O)c(O)c(C(=O)C(C)C)c2O)c(O)c1C,2.5 µM,8.6 µM,57.6 µM,22.9,4.4
CCC(C)C(=O)c1c(O)c(CC=C(C)C)c(O)c(Cc2c(O)c(C)c(C)oc2=O)c1O (configuration not stated),4.8 µM,5.5 µM,55.5 µM,11.5,7.9
CCc1oc(=O)c(Cc2c(O)c(C)c(C)oc2=O)c(O)c1C,15.5 µM,18.1 µM,43.9 µM,2.8,3.4
CCC(C)C(=O)c1c(O)c(CC=C(C)CCC=C(C)C)c(O)c(Cc2c(O)c(C)c(C)oc2=O)c1O (configuration not stated),4.4 µM,2.6 µM,48.3 µM,11.1,7.7
CCc1oc(=O)c(Cc2c(O)c(C(=O)C(C)C)c(O)c3c2O[C@@]2(C)CC[C@@H]4[C@H]2[C@H]3C4(C)C)c(O)c1C,2 µM,7.12 µM,12 µM,6,1.7
Cc1oc(=O)c(Cc2c(O)c(C)c(C)oc2=O)c(O)c1C,15.7 µM,22.3 µM,26.5 µM,1.7,2.5
CCC(C)C(=O)c1c(O)c(CC=C(C)C)c(O)c2c1OC1(C2)OC(C)=C(C)C1=O (configuration not stated),1.7 µM,7.6 µM,13.2 µM,7.6,4.8
CC(C)=CCc1c(O)c(Cc2c(O)c(C)c(C)oc2=O)c(O)c(C(=O)C(C)C)c1O,5.8 µM,8 µM,61.1 µM,10.4,5.5
CCc1oc(=O)c(Cc2c(O)c(CC=C(C)CCC=C(C)C)c(O)c(C(=O)C(C)C)c2O)c(O)c1C,2.7 µM,3.8 µM,39.7 µM,15,11.3
CCC1=C(C)C(=O)C2(Cc3c(O)c(CC=C(C)C)c(O)c(C(C)=O)c3O2)O1 (configuration not stated),5.8 µM,23.1 µM,55.1 µM,9.5,2.3
CC(=O)c1c(O)c(CC=C(C)C)c(O)c2c1OC1(C2)OC(C)=C(C)C1=O (configuration not stated),5.1 µM,14.6 µM,56.3 µM,11.1,3.9
CCc1oc(=O)c(Cc2c(O)c(CC=C(C)C)c(O)c(C(=O)C(C)C)c2O)c(O)c1C,13.7 µM,7.4 µM,52.2 µM,3.8,7.6
CC(C)=CCCC(C)=CCc1c(O)c(Cc2c(O)c(C)c(C)oc2=O)c(O)c(C(=O)C(C)C)c1O,3.1 µM,5.7 µM,38.4 µM,12.3,9.6
CCc1oc(=O)c(Cc2c(O)c3c(c(C(=O)C(C)C)c2O)OC(C)(CCC=C(C)C)C=C3)c(O)c1C (racemic),1.9 µM,9.3 µM,21.4 µM,11.2,2.3
CCc1oc(=O)c(Cc2c(O)c(C)c(CC)oc2=O)c(O)c1C [HELIPYRONE],14.9 µM,8.9 µM,54.3 µM,3.6,5.4
CCCCCCCCCCCCCCCCOP(=O)([O-])OCC[N+](C)(C)C [MILTEFOSINE],0.285 µM,,,,
COc1cc([C@@H]2c3cc4c(cc3[C@H](O)[C@H]3COC(=O)[C@H]23)OCO4)cc(OC)c1OC [PODOFILOX],,,0.005 µM,,

# Reference: ChEMBL document CHEMBL4480462, “HPLC-Based Activity Profiling for Antiprotozoal Compounds in the Endemic Iranian Medicinal Plant Helichrysum oocephalum” (J Nat Prod, 2019)
